For assay [1], the system named is RAS-GTP levels in HeLa cells. Kind of assay: RAS-GTP levels in HeLa cells. It counts as cell-based. Conditions: 30 minutes, up to 200 μM compound.
The target in assay [2] is SOS-catalyzed nucleotide exchange on RAS (SOScat, K-RAS G12D) (Homo sapiens, UniProt Q07889). Kind of assay: SOS-catalyzed nucleotide exchange assay using BODIPY-GDP-loaded RAS. It counts as biochemical. The note with it: average of the two values of Table 1; 100 μM compound; normalized to API. The procedure, abridged: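 SOScat (residues 564–1049) with BODIPY-GDP-loaded RAS in 25 mM Tris pH 7.5, 50 mM NaCl, 1 mM MgCl2. Compound added at 10 s and unlabeled GTP at 120 s; fluorescence loss followed for 30 min. Rates come from single-exponential decay fits, normalized between SOS-catalyzed exchange without compound (0) and the maximal rate from the control compound on each plate (100).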

In assay [3] the test system is phospho ERK1/2 T202/Y204 levels in HeLa cells. Kind of assay: phospho ERK1/2 T202/Y204 levels in HeLa cells. It is filed as cell-based. The note with it: 30 minutes; for phospho ERK levels at higher concentrations: higher concentrations (up to 200 μM); for phospho ERK levels at lower concentrations: lower concentrations of compound.

These results are taken from paper PMC5935105 (Analytical biochemistry, 2018).

Take `N[C@@H](Cc1c[nH]c2ccccc12)C(=O)NC1CCN(Cc2c[nH]c3ccc(Cl)cc23)CC1` [API, (S)-2-amino-N-(1-((5-chloro-1H-indol-3-yl)methyl)piperidin-4-yl)-3-(1H-indol-3-yl)propanamide, reference compound]: the “RAS-GTP levels relative to DMSO control” value in assay [1] is reported as “increase in RAS-GTP levels was observed”. The “Average Relative Rate of Nucleotide Exchange at 100 μM” value in assay [2] is given as 100%. In addition, in assay [3], the “phospho ERK levels at higher concentrations” value is listed as “inhibition of phospho ERK levels was observed” and the “phospho ERK levels at lower concentrations” value was “induction of phospho ERK levels”.

`c1ccc(C(CCNC2CCNCC2)c2ccccc2)cc1` [Compound 4a, N-(3,3-diphenylpropyl)piperidin-4-amine]: in assay [1], the “RAS-GTP levels relative to DMSO control” value is listed as “increase in RAS-GTP levels was observed”. Further, the “Average Relative Rate of Nucleotide Exchange at 100 μM” value in assay [2] came out at 69.1%. For the same molecule, in assay [3], the “phospho ERK levels at higher concentrations” value was “inhibition of phospho ERK levels was observed” and the “phospho ERK levels at lower concentrations” value is reported as “induction of phospho ERK levels”.

In the case of `CCCN1CCC(NCCC(c2ccccc2)c2ccccc2)CC1` [Compound 4, N-(3,3-diphenylpropyl)-1-propylpiperidin-4-amine], in assay [1], the “RAS-GTP levels relative to DMSO control” value is on record as “did not cause an increase in RAS-GTP levels”. Further, the “Average Relative Rate of Nucleotide Exchange at 100 μM” value in assay [2] is 50.9%.
